# An excerpt weighted towards active compounds, which were near 1.4% of everything screened.
# HTRA1 inh – HTRA1 (human) protease inhibition. Q92743. recombinant HTRA1, FP-rhodamine activity-based probe, fluorescence polarization. inhibition, % at 5.96 µM. hit rate 0.5% among 340,000; in the data active means inhibition above about 36%;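 further: 0% = enzyme with DMSO and 100% = wells lacking enzyme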
# ABHD4 inh – ABHD4 (mouse) inhibition, primary FP screen. Q8VD66. AID 720543. hit rate 0.54% among 370,000. purified mABHD4, FP-Rh probe fluorescence polarization. inhibition, % at 8.92 µM;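 active means inhibition exceeding the mean over every tested compound plus 3 SD, cut at about 30% in these data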;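 further: 0% = plate median of compound wells and 100% = S159A mutant with DMSO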
#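 system = mouse ABHD4 enzyme, wild type | medium = HEPES pH 7.0, NaCl, Pluronic buffer | also added = FP-Rh probe | incubation = Enzyme–compound pre-incubation 45 min, then probe 60 min, both 25 °C | technique = fluorescence polarization, excitation 525 nm, emission 598 nm, BODIPY TMR filters | controls = S159A mutant high control, sample median low control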
# RBBP9 inh – human RBBP9 hydrolase inhibition | O75884 | recombinant RBBP9, FP-Rh probe fluorescence polarization | inhibition, % at 7.94 µM | hit rate 0.2% among 220,000;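 active means inhibition above the campaign mean of all tested compounds plus 3 SD, cut at about 14% in these data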;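 further: plate controls were DMSO wells with RBBP9 for no effect and wells lacking RBBP9 protein for full effect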
# Target sequence (O75884 whole entry, looked up): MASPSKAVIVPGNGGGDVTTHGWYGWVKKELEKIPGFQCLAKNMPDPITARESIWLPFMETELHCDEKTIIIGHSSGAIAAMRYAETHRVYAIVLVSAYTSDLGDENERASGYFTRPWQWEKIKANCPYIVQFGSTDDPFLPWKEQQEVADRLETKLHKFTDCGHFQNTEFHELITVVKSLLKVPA
#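 Material: RBBP9 protein. Amount: RBBP9 at 2.5 µM in dispensed solution, before mixing. Schedule: 30 min then 45 min, 25 °C. Medium: Tris buffer pH 8.0, NaCl, Pluronic. Measured by: fluorescence polarization. Measure: percent inhibition from mP, scaled between DMSO and no-protein wells. Replication: one well per compound.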
# SIAE primary – inhibitors of human sialic acid acetylesterase SIAE | AID 1053197 | inhibition, % at 9.66 µM | hit rate 0.69% among 370,000 | SIAE FP-Rh probe binding, fluorescence polarization;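 active means inhibition above a cutoff: mean of compounds within the control limits plus 3 SD of those, cut at about 17% in these data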;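 further: 0% = plate median of compound wells and 100% = probe without SIAE protein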
# Target sequence (Q9HAT2 whole entry, looked up): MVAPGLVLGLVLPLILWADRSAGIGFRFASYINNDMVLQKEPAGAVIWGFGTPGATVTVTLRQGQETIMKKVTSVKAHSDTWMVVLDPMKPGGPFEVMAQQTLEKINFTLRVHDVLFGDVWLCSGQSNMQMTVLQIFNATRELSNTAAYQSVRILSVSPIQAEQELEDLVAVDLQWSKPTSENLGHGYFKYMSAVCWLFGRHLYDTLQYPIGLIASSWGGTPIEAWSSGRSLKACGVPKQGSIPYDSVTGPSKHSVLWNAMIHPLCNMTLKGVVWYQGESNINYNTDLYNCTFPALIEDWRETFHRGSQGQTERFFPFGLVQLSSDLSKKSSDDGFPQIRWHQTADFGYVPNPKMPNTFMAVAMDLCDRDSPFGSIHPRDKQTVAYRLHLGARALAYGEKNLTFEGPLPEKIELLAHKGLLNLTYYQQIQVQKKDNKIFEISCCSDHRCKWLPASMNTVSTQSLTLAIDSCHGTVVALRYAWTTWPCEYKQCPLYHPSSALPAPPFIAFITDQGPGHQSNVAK
# HTRA1 conf – HTRA1 (human) inhibition, confirmation. hit rate 66% among 1,600. shares compounds with HTRA1 inh. recombinant HTRA1, FP-rhodamine activity-based probe, fluorescence polarization. AID 540248. inhibition, % at 5.96 µM;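 active means mean inhibition over three repeats above a set limit taken from the earlier primary screen, cut at about 37% in these data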;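 further: 0% = HTRA1 with DMSO and 100% = wells lacking HTRA1; inhibitors block probe binding so polarization drops and inhibition rises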
# mABHD4 conf – ABHD4 (mouse) inhibition, FP confirmation; purified mABHD4, FP-Rh probe fluorescence polarization; shares compounds with ABHD4 inh; inhibition, % at 8.92 µM; hit rate 55% among 1,800;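 active means mean inhibition across replicates above the hit cutoff set in the primary screen, cut at about 30% in these data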;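 further: 0% = wild-type ABHD4 with DMSO and 100% = catalytically dead S159A mutant with DMSO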
# SIAE confirm – human SIAE inhibition, confirmation; shares compounds with SIAE primary; SIAE FP-Rh activity-based probe, fluorescence polarization; inhibition, % at 9.66 µM; hit rate 13% among 2,300;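 active means mean inhibition of the replicates above the hit cutoff set in the primary screen, cut at about 17% in these data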;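 further: 0% = SIAE with DMSO and probe and 100% = probe without SIAE; inhibitors lower polarization as more probe stays unbound to SIAE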
# * = called active by the depositor; nt = no result shown.
SMILES,HTRA1 inh,ABHD4 inh,RBBP9 inh,SIAE primary,HTRA1 conf,mABHD4 conf,SIAE confirm
COC(=O)[C@]12C[C@H](CC(=O)NCc3cccs3)C(=O)N(Cc3ccc4c(c3)OCO4)C1=C[C@H](C(C)(C)C)O[C@@H]2C,nt,-5.5,nt,-3.2,nt,nt,nt
O=S(=O)(c1ccc(F)cc1)N1CN(Cc2ccco2)c2nc3ccccc3nc21,45.9*,45.5*,-0.7,33.6*,1.0,-11.1,-1.7
O=C(NC(c1cccnc1)c1ccc2c(c1)OCO2)C1CCN(CCOc2ccc(Cl)cc2Cl)CC1 (configuration not stated),nt,4.5,nt,0.1,nt,nt,nt
Nc1ccc(O)c2c1C(=O)c1ccccc1C2=O,88.2*,86.5*,11.4,55.0*,95.8*,73.8*,53.8*
COc1ccc(C=NNc2nc3ccccc3s2)cc1,1.6,9.0,nt,9.1,nt,nt,nt
O=C(OCCN1CCN(C2CN(Cc3cn(Cc4ccccc4C(F)(F)F)nn3)S(=O)(=O)C2)CC1)c1cc2ccccc2o1 (configuration not stated),nt,0.7,nt,5.8,nt,nt,nt
Cc1[nH]c2ccccc2c1CC(=O)Nc1ccc(Nc2cccnc2)c(-c2ccc(Oc3ccccc3)cc2)c1,nt,4.9,nt,9.4,nt,nt,nt
O=C(NCc1ccccn1)C1Nc2ccc(OC(F)(F)F)cc2C2C=CCC12 (configuration not stated),42.9*,48.0*,nt,17.4*,-1.2,-3.9,1.0
Cc1c(N=C/C=C/c2ccccc2)c(=O)n(-c2ccccc2)n1C,-0.7,8.7,-8.3,2.9,nt,nt,nt
COc1ccc2nc(-c3ccco3)c(-c3ccco3)nc2c1,51.9*,57.0*,6.2,22.8*,32.7,28.6,4.1
NNC(=O)c1cc(-c2cccs2)nc2ccccc12,-4.4,-28.4,-21.3,-24.4,nt,nt,nt
Cc1nc(Nc2ccc(Cl)cc2)c2nnn(Cc3ccccc3)c2n1,-8.6,-0.1,-9.7,0.6,nt,nt,nt
O=S1(=O)C[C@@H](N2CCCC2)[C@H](COCc2ccccc2)N1,nt,-0.9,nt,-0.1,nt,nt,nt
COc1cc(/C=N/NC(=O)Cc2ccccc2)cc([N+](=O)[O-])c1O,0.3,2.5,nt,10.1,nt,nt,nt
CCOc1cccc(-c2ccc3nncn3c2)c1,nt,1.1,nt,-1.0,nt,nt,nt
COc1cc(/C=N/NC(=O)c2ccc3nc[nH]c3c2)cc(OC)c1OC(C)=O,-5.2,8.7,nt,-0.3,nt,nt,nt
O=C(CCn1cccn1)N1CCCC(N2CCN(c3cccc(Cl)c3)CC2)C1 (configuration not stated),0.8,1.1,nt,-0.8,nt,nt,nt
Cc1ccc(-n2c(O)c(/C=N/Nc3ccc(S(=O)(=O)N4CCOCC4)cc3[N+](=O)[O-])c3ccccc3c2=O)c(C)c1,48.0*,25.8,-8.5,20.9*,156.3*,nt,0.2
N#C/C(=C\c1ccc(O)c(O)c1)C(=O)Nc1cccc2ncccc12,52.0*,27.9,nt,29.1*,39.3*,nt,0.0
c1cc2c3c(cccc3c1)NC1(CCCCCC1)N2,39.2*,17.4,-4.1,18.9*,51.2*,nt,1.5
Oc1ccc(/C=N/Nc2ccc(Cl)nn2)c(O)c1O,57.3*,39.6*,nt,22.6*,40.5*,81.3*,-3.5
COc1ccccc1CCC(=O)OCc1csc(CC(=O)Nc2ccccc2C)n1,-14.0,21.5,nt,-6.3,nt,nt,nt
CCCCNC(=O)c1ccc2nc(-c3ccco3)c(-c3ccco3)nc2c1,53.5*,60.4*,-5.5,26.8*,39.0*,52.1*,7.9
O=C(Nc1ccc(F)cc1Cl)C1CCCN1S(=O)(=O)c1cccc2cccnc12 (configuration not stated),nt,-1.4,nt,1.1,nt,nt,nt
Cc1cc(C)n2nc(C(=O)OCC(=O)NCc3ccc(F)cc3)nc2n1,6.1,2.8,nt,8.3,nt,nt,nt
SMILES,HTRA1 inh,ABHD4 inh,RBBP9 inh,SIAE primary,HTRA1 conf,mABHD4 conf,SIAE confirm
Oc1ccc(C[C@H]2CNC(=S)N2CC2CCCN2C[C@H](Cc2ccc(O)cc2)N2C[C@H](Cc3ccc(O)cc3)N(CC3CCCCCC3)C2=S)cc1 (some centres not stated),-73.6,-34.4,nt,-56.3,nt,nt,nt
O=C(Nc1ccc(O)cc1)C1CC=CCC1 (configuration not stated),47.7*,25.8,-7.8,22.7*,42.0*,nt,14.7
COc1ccc(OC)c(S(=O)(=O)CC(=O)c2cc3ccccc3oc2=O)c1,nt,15.1,nt,4.2,nt,nt,nt
CC1=CC(C)(C)N2C(=O)C(=Nc3ccc(O)cc3)c3cccc1c32,53.2*,59.7*,4.9,21.6*,9.7,28.0,6.7
c1cncc(CN2CCN(c3cc(-c4cnc5ccccc5c4)nc4ccnn34)CC2)c1,nt,4.3,nt,-2.0,nt,nt,nt
COc1ccc(N)c2c1C(=O)c1ccccc1C2=O,37.9*,43.5*,-7.2,20.5*,34.2,1.3,11.9
O=C(Nc1ccccc1)c1ccc2nc(-c3ccco3)c(-c3ccco3)nc2c1,59.4*,46.7*,7.6,22.4*,-20.0,21.9,-1.5
COc1ccc2c3c([nH]c2c1)[C@]1(NCC3)C(=O)N(C)c2ccc(Cl)cc21,nt,2.1,nt,1.6,nt,nt,nt
O=C1c2cccc3c(O)ccc(c23)C(=O)N1Cc1ccco1,44.0*,49.2*,8.5,20.2*,38.2*,45.5*,21.1*
COc1ccc(OC)c2[nH]c(C(=O)N/N=C/c3ccccc3O)cc12,53.9*,24.0,nt,34.8*,22.1,nt,8.5
Cc1ccccc1-n1nnnc1SCC(=O)c1c(N)n(C2CC2)c(=O)[nH]c1=O,-0.7,-2.1,nt,-9.2,nt,nt,nt
CNc1ccccc(-c2ccc3ccccc3n2)c1=O,38.5*,36.1*,-1.6,20.6*,4.4,14.0,2.1
Oc1ccc(N=Cc2ccc(OCc3ccccc3)cc2)cc1,62.8*,67.6*,1.2,45.5*,-8.8,16.5,4.4
c1cc2c3c(cccc3c1)NC1(CCC3(CC1)Nc1cccc4cccc(c14)N3)N2,55.7*,17.0,8.1,38.3*,55.1*,nt,2.7
C/C(CC(=O)N1CCCC1)=N\NC(=O)c1cc2ccccc2cc1O,47.6*,36.2*,-0.5,17.1*,30.7,26.7,-1.4
S=C(Nc1ccc(N2CCOCC2)cc1)Nc1ccc2nc(-c3ccco3)c(-c3ccco3)nc2c1,47.7*,37.7*,12.3,20.5*,31.8,42.5*,4.7
Cc1ccc(S(=O)(=O)NCC2CCN(C(=O)C(=O)c3cccs3)CC2)cc1,nt,2.7,nt,-0.6,nt,nt,nt
CCNc1ccc(Br)cc(C(=O)/C=C/c2ccccc2Cl)c1=O,64.5*,36.8*,0.3,21.9*,25.1,43.3*,9.5
C[C@@H]1ON(C)[C@H]2C[C@H]3c4[nH]c5cccc(-c6ccccc6F)c5c4CCN3C(=O)[C@@H]12,nt,4.6,nt,-3.0,nt,nt,nt
Nc1ccn([C@@H]2O[C@H](C(=O)N[C@H](Cc3ccccc3)C(=O)NCC(F)(F)F)[C@@H](O)[C@H]2O)c(=O)n1,nt,-1.5,nt,4.1,nt,nt,nt
COc1ccc(N=C2SC(C(N)=O)CC(=O)N2CCc2ccc(OC)c(OC)c2)cc1 (configuration not stated),2.5,-3.2,1.5,-1.1,nt,nt,nt
O=c1c2ccccc2nc(COc2ccccc2)n1/N=C/c1cc([N+](=O)[O-])ccc1O,36.5*,2.6,-6.3,20.2*,47.4*,nt,-9.6
Nc1n[nH]c2cc(=O)n(-c3cccc(C(F)(F)F)c3)nc12,16.9,7.6,-1.5,6.3,nt,nt,nt
CC#CC[N+](C)(C)CCCCCCCC,7.1,-1.3,-14.1,-0.5,nt,nt,nt

# From PubChem
